This series in a line: Toxicity liver stage against HepG2, at 10uM. The series is classed as cell-based. Set-up: test concentration 10 uM, cell line HepG2-A16-CD81EGFP. The settings on record: human, HepG2-A16-CD81EGFP cells; read-out: INHIBITION
The essentials: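 Uninfected HepG2-A16-CD81EGFP cells, 3 × 10^3 per well, 1536-well, plated on prespotted compound at 10 μM final, parasite-free screening media added to match infected plates; puromycin 10 μM positive, DMSO 0.5% negative; run in parallel with 48 h PbLuc assay at 37 °C, 5% CO2; viability by CellTiter-Glo luminescence, normalized to controls.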

This note sets out measurements from ChEMBL document CHEMBL4513216, “Probing the Open Global Health Chemical Diversity Library for Multistage-Active Starting Points for Next-Generation Antimalarials” (ACS Infect Dis, 2020).

In the case of `O=C(O)[C@@H]1CN(Cc2c[nH]c(CC3CCCC3)n2)C[C@H]1c1ccncc1`, the cytotoxicity at 10 µM was found to be 1.08%.

With `CN(C)S(=O)(=O)N1CCC[C@]2(C[C@@H](Oc3ccccn3)CO2)C1`, the cytotoxicity at 10 µM is -2.31%. For `O=C(Cn1ncc(N2CCCC2)cc1=O)Nc1ccc2nccnc2c1`, the cytotoxicity at 10 µM was 1.83%. As for `CN(C)c1cncc(C2CCN(CC3(O)CCCCC3)CC2)n1`, the cytotoxicity at 10 µM is -30%. To `COc1ncccc1C(Cc1ccsc1)NC(=O)Cn1cccnc1=O` (stereo not given) belongs -5.47%; to `O=C(N1CCOCC1)N1CCN(c2ccc(Cl)nn2)C(=O)C1`, 8.57%. To `CNC(=O)c1ccc(CNC(=O)NCCN(C)C2CCCC2)cc1` belongs -7.66%; to `COc1ccc2c(ccn2CCC(=O)/N=c2\[nH]nc(C3CCCO3)s2)c1` (stereo not given), -8.07%; to `c1cc(CN2CCC(c3ccncc3)CC2)cc(Cn2cccn2)c1`, -10.1%.

In the case of `O=C(N1CCCC1)N1CCC2(CC1)CN(c1cccnc1)C(=O)CO2`, the cytotoxicity at 10 µM was -99.6%. Consider `Cc1occc1C(=O)N1CCn2cnc(COCC3CC3)c2C1`, for which the cytotoxicity at 10 µM is -6.4%. As for `CC(=O)N1CCC(C(=O)NCc2ncc(-c3ccccc3)o2)CC1`, the cytotoxicity at 10 µM was -63.8%.

Turning to `Cn1nc(CNc2ncccn2)c2c1CN(c1cnccn1)CC2`, the cytotoxicity at 10 µM was -107%. Consider `O=C(c1ccoc1)N1C[C@@H]2OCCN(c3ncccn3)[C@@H]2C1`, for which the cytotoxicity at 10 µM was found to be 5.09%.

Take `C1CCN(CCO[C@@H]2CC[C@H]3[C@H]2OCCN3CC2CCOCC2)C1`: the cytotoxicity at 10 µM was 2.98%. Consider `CNCc1cn(C2CCN(CCC(C)c3ccccc3)CC2)nn1` (stereo not given), for which the cytotoxicity at 10 µM worked out at 3.44%. `O=S(=O)(C1CC1)N1CC[C@H](OCC2CC2)[C@@H]1Cc1ccncc1`: the cytotoxicity at 10 µM was determined as 7.67%. With `Cc1cc(C)nc(N2CCC(Cn3cc(C(=O)N(C)C)cn3)CC2)n1`, the cytotoxicity at 10 µM worked out at 6.28%.

As to `CC(=O)N1CCCC1c1nccnc1NCc1cccnc1` (stereo not given), the cytotoxicity at 10 µM was -6.72%.

For `Cc1c(C(=O)N2CCC(c3nc(C)n4ccsc34)CC2)cnn1C`, the cytotoxicity at 10 µM was -4.41%. Regarding `CCc1cc(NCCCc2nc(C)no2)nc(-c2ccncc2)n1`, the cytotoxicity at 10 µM was found to be 2.63%. `COCCN1CCC(c2nc3c([nH]2)CC(C)(C)CNC3=O)CC1`: the cytotoxicity at 10 µM was -3.13%. As to `O=C(c1nc(N2CCCC2)ncc1Cl)N1CCN(Cc2ccsc2)CC1`, the cytotoxicity at 10 µM was -56%. For `CCOc1ccnc(N2CCN(C(=O)c3cccnc3O)CC2)n1`, the cytotoxicity at 10 µM is -6.51%. As to `O=C(Cc1ccco1)N1C[C@@H]2COC[C@]2(COCC2CCOCC2)C1`, the cytotoxicity at 10 µM was -102%.

For `CC(C)(C)NC(=O)NC(=O)CNC(C)(C)c1ccc2c(c1)OCCO2`, the cytotoxicity at 10 µM is -8.72%. As to `CC(C)C[C@@H](CO)n1cc(-c2cnc(-c3ccco3)nc2)nn1`, the cytotoxicity at 10 µM is -0.662%. Take `O=C(c1ccc2[nH]cnc2c1)N1CCC(Oc2ccccn2)CC1`: the cytotoxicity at 10 µM was 1.59%. On to `O=C(NCc1cccnc1)NC1CCC2(CCC(=O)N2CC2CC2)CC1` (stereo not given), for which the cytotoxicity at 10 µM was -114%. For `CS(=O)(=O)N1CC2(CCCN(CC3CC3)C2)Cc2ccccc21` (stereo not given) the value was 2.85%; for `c1ncc2c(n1)CN(Cc1nc(-c3ccc4c(c3)OCO4)no1)CC2`, -10.4%; for `O=C([C@H]1COC[C@H]2CN(C3CCCC3)C[C@H]21)N1CCCO1`, 2.14%. As for `COc1c[nH]c(C(=O)Nc2nc(C(C)(C)C)cs2)cc1=O`, the cytotoxicity at 10 µM was -49.6%. On to `COC1C[C@@H]2CN(C(=O)Cc3ccc(C)s3)C[C@@H]2C1` (stereo not given in full), for which the cytotoxicity at 10 µM was 3.53%. To `CCc1nc(C2CCCN2CC(=O)NCCc2ccsc2)no1` (stereo not given) belongs -2.81%; to `O=C(c1ccc(Cl)c(Cl)c1)N1CCCCC1C1OCCO1` (stereo not given), 9.25%; to `CCN(CC1CCOC1)C(=O)Nc1ccc(-n2cncn2)nc1` (stereo not given), -6.92%. Regarding `COCc1ccccc1CNc1nnc(C)c(C)c1C#N`, the cytotoxicity at 10 µM was -2.48%. For `O=C(N[C@H]1CCCC[C@@H]1O)c1ccc(-c2nc3ccccc3[nH]2)cc1`, the cytotoxicity at 10 µM is -1.43%. In the case of `CN(C)C1CCCN(C(=O)NCCC(=O)N2CCCCCC2)C1` (stereo not given), the cytotoxicity at 10 µM was -6.45%. Take `CCc1onc(C)c1C(=O)N1CCN(c2ncc3c(n2)CCOC3)CC1`: the cytotoxicity at 10 µM came to 0.0912%. `CCCn1nc(C)c(CNS(=O)(=O)NCc2ccccc2)c1C`: the cytotoxicity at 10 µM was -5.05%. For `CNC(=O)N1CC[C@H]2N(C)CC[C@@]2(C(=O)Nc2ccccc2)CC1` the value was -17.2%; for `CCc1cnc(C)nc1NCCN1CCOCC1`, -2.66%; for `O=C(NCc1ccccc1)N1CCc2ncnc(NC3CC3)c2CC1`, -100%. Consider `Cc1nc(COC[C@@H]2CCC[C@@]23CN(C)CCO3)cs1`, for which the cytotoxicity at 10 µM was -88.9%. Take `CS(=O)(=O)NCc1ncn2c1CN(C(=O)C1CCCCC1)CCC2`: the cytotoxicity at 10 µM was -71.2%. To `CCn1nc(C)c(NC(=O)CN2CC[C@H](CO)[C@@H](O)C2)c1C` belongs 0.887%; to `CC(=O)Nc1cnc(Oc2ccccc2F)nc1`, -4.23%; to `Cc1ccnc(NC(=O)C2CCN(CCCc3cn[nH]c3)CC2)c1`, -49%.

Consider `Cc1cnn(CC2CCCN2C(=O)CCCc2nc(C)no2)c1` (stereo not given), for which the cytotoxicity at 10 µM amounted to 2.86%. `CC(C)c1nnc2n1CCN(C(=O)c1ccccc1OCC1CC1)C2`: the cytotoxicity at 10 µM was 10.5%. To `O=C(CCn1ccc2ccc(Br)cc21)/N=c1\[nH]nc(C2CCCO2)s1` (stereo not given) belongs -9.46%. With `N#Cc1ccc(N2CCC(OC3CCOCC3)CC2)cc1Cl`, the cytotoxicity at 10 µM was found to be 1%. Take `CC(=O)N(C)CC(=O)NCC1CCN(c2cc(Cl)ccc2C)C1` (stereo not given): the cytotoxicity at 10 µM was -8.77%. Regarding `CN(C)C(=O)CN1CCOCC2(CCN(c3ncc(F)cn3)CC2)C1`, the cytotoxicity at 10 µM is 0.419%. For `CCN(CC)C(=O)CCc1c(C)nc2cc(O)nn2c1C`, the cytotoxicity at 10 µM is 0.33%. For the compound `COCCO[C@H]1CCN(c2cc(OC)ncn2)[C@H]1Cc1cnn(C)c1`, the cytotoxicity at 10 µM is -133%. For `O=C(C1SCCc2sccc21)N1CCN(CC(F)F)CC1` (stereo not given), the cytotoxicity at 10 µM was -4.5%. As for `Cc1ccc(C(=O)N2CCCn3nc(CCC(=O)O)cc3C2)cc1Cl`, the cytotoxicity at 10 µM is -3.49%. As for `COc1ccc(OC)c(CCNC(=O)NC(C)Cn2ccnc2)c1` (stereo not given), the cytotoxicity at 10 µM was -1.06%. Take `O=C(O)CN1CCC(F)(F)C2(CCN(c3ccccn3)C2)C1` (stereo not given): the cytotoxicity at 10 µM came out at 1.78%. In the case of `CCn1cc(CCC(=O)NCc2csc(C3CC3)n2)c(C)n1`, the cytotoxicity at 10 µM was -8.78%. Turning to `O=C(Cn1cc(-c2ccccc2)ncc1=O)Nc1ncc[nH]1`, the cytotoxicity at 10 µM was determined as 5.89%. With `CCc1nccn1CC(=O)Nc1cccc(C(=O)N(C)C)c1`, the cytotoxicity at 10 µM is -6.77%. Take `CCCC(C#N)NC(=O)CCCOc1cccc(C(C)=O)c1` (stereo not given): the cytotoxicity at 10 µM was -46.2%.

Regarding `Cc1csc(N2CCN(CC(=O)Nc3cccnc3)CC2C)n1` (stereo not given), the cytotoxicity at 10 µM was 14.1%. `O=C(NC1CCCc2nc(N3CCOCC3)ncc21)C1CCCCC1` (stereo not given): the cytotoxicity at 10 µM was -19.9%. As to `CS(=O)(=O)N1CCCN(CCCSCc2ccccc2)CC1`, the cytotoxicity at 10 µM was -2.35%. On to `CCCS(=O)(=O)NC1CCN(c2cccc(F)c2C#N)CC1`, for which the cytotoxicity at 10 µM is -5.6%.

`COc1nc2c(cc1C(=O)N(C)Cc1[nH]nc3c1CCC3)CCC2`: the cytotoxicity at 10 µM is -1.77%.

Take `COc1cc(F)cc2sc(NC(=O)COCC3CCCO3)nc12` (stereo not given): the cytotoxicity at 10 µM was -5.07%. Take `Cc1nsc(NC(=O)NC2CCCOC2)n1` (stereo not given): the cytotoxicity at 10 µM stood at 16%. As for `C=C(Br)CN(C)C1CCN(CCc2ccccn2)CC1`, the cytotoxicity at 10 µM was found to be 0.953%. For the compound `COc1ccc(C[C@H]2CN(C(=O)CS(C)(=O)=O)CC[C@H]2OC)cc1`, the cytotoxicity at 10 µM came out at 2.64%. As to `COc1cc(C)c(CN2CCC3(CC2)[C@H](O)C[C@@H]3OCCN)cc1C`, the cytotoxicity at 10 µM was found to be 13.6%. `CN1CCC(N2C[C@H](O)C[C@H]2c2nc(Cc3ccccc3)no2)CC1`: the cytotoxicity at 10 µM came to 10.7%. To `O=c1cc(N2CCCCC2)cnn1C[C@H](O)CO` belongs 2.04%; to `CCN(CC(=O)NC)C(=O)c1sc(Cc2ccccc2)nc1C`, -6.37%; to `CCC(O)CN1CCN(C(=O)c2sccc2OC)CC1` (stereo not given), -7.25%.

For `NC(=O)c1cccc(CN2CCOC(Cn3cccn3)C2)c1` (stereo not given), the cytotoxicity at 10 µM was -2.69%. On to `CN(CC(=O)N1CCC(Oc2ccc(C(F)(F)F)cn2)CC1)S(C)(=O)=O`, for which the cytotoxicity at 10 µM came out at 1.97%. In the case of `COc1ccc(C(C(=O)O)N2CCC(O)(c3cccnc3)CC2)cc1F` (stereo not given), the cytotoxicity at 10 µM worked out at 50.8%. As to `CC1c2ncc(COCC3CC3)n2CCN1S(=O)(=O)N(C)C` (stereo not given), the cytotoxicity at 10 µM stood at 18.4%. Turning to `Cc1nn(C)c2c(NCc3ccccn3)nc(C(C)C)nc12`, the cytotoxicity at 10 µM is -3.23%. As to `CC(C)(C)n1ncc2c1NC(=O)CC2c1ccsc1` (stereo not given), the cytotoxicity at 10 µM was 20.4%. For `Cc1ccc(NC2CCN(C(=O)c3nccc4ccccc34)CC2)nn1` the value was -13.5%; for `CCc1ccc(C(=O)N2CCCC(CNS(C)(=O)=O)C2)o1` (stereo not given), -19.7%. To `CN(C)CCn1ccnc1C1CCCN(c2cc(N)ncn2)C1` (stereo not given) belongs -7.76%. With `CNC(=O)C1CCN(C(=O)NCc2ccc(-c3ccn[nH]3)cc2)CC1`, the cytotoxicity at 10 µM was -4.22%. To `Cc1ccc(CN(CCCO)Cc2nc3ccccc3[nH]2)s1` belongs 7.18%. Take `CC(=O)N1CCC(c2nccnc2Oc2ccccc2)CC1`: the cytotoxicity at 10 µM was determined as 3.7%. For `CN(c1c(F)cccc1F)S(=O)(=O)c1cc2c(c(C(=O)O)c1)OCCO2` the value was -7.57%. Turning to `CS(=O)(=O)c1ccc(CNC[C@H]2COCc3nc4cccnc4n32)cc1`, the cytotoxicity at 10 µM was -0.505%.

Turning to `Cn1c(N2CCOCC2)nc2cc(C(=O)N[C@@H]3CC[C@@H](N)C3)ccc21`, the cytotoxicity at 10 µM was -1.07%.
